Bridges are numbered along the chain shown (N, C = ends). Where no end group is shown, it is not given here.
How the values were obtained:
[1] = system: FL-BCRs on transduced Raji lymphoma cells; assay: Surface staining of BCR-transduced Raji cells by biotinylated peptides; format: binding, human; details: synthetic biotinylated peptides, flow cytometry
How it was run: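 Raji cells were lentivirally transduced with a lymphoma BCR scFv fused to a membrane-anchored human antibody Fc fragment, then FACS-sorted for BCR carriers. Cells were grown with 10% FBS, 10 mM Hepes, penicillin/streptomycin and 2 mM GlutaMAX. Surface staining used synthetic biotinylated peptides and an anti-IgG Fc antibody, read by flow cytometry. One Raji population served as the Fc-staining control.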

[2] = system: cells from FL patient 4 biopsy; assay: Flow cytometry staining of control biopsy cells; format: binding, human; details: control biopsy sample
How it was run: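 Flow cytometry on control B cells from a lymphoma biopsy, stained with a synthetic biotinylated cyclic peptide ligand. B cells were gated with a B220-specific antibody. Bound peptide was detected with FITC-labelled streptavidin.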

“CILDLPKFC (disulfide 1-9 (inferred)) [FL1]” was tested, and the “binding to BCRs on transduced Raji cells (in words)” value (shortened to “binding to BCRs”) [1] was “BCRs capable of binding to the peptides were present on these cells” and the “staining by the FL1 peptide (in words)” value [2] was “did not demonstrate any significant staining”.

In the case of “CMPHWQNHC (disulfide 1-9 (inferred)) [FL2]”, the “binding to BCRs” value [1] is reported as “BCRs capable of binding to the peptides were present on these cells”.

For “CTTDQARKC (disulfide 1-9 (inferred)) [FL3]”, the “binding to BCRs” value [1] was “BCRs capable of binding to the peptides were present on these cells”.
